Source: PubChem
Only a selection was taken, and hits are over-represented in it overall.
FLuc inh counter = counter-screen for luciferase assay inhibitors: firefly luciferase inhibition. P08659. ATPLite firefly luciferase biochemical luminescence, 10 min. inhibition, % at 10 µM. actives 1.5% (n = 200,000). AID 1006;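 active = inhibition above about 50% when tested at 10 µM, limit read from the data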
ABCB6 inh MLPCN = inhibitors of human ABC transporter ABCB6. K562-ABCB6 porphyrin accumulation, flow cytometry, 1 h; stronger effect = lower value. fluorescence ratio to DMSO, % at 10 µM. actives 0.19% (n = 360,000). AID 602162;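 active = fluorescence ratio to DMSO below 75%, the collection mean minus 3 SD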;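 note: signal is porphyrin accumulated inside mitochondria; 100% equals median channel fluorescence of DMSO control wells; lower ratio means ABCB6 inhibition with less porphyrin fluorescence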
ABCG2 block = blocks JC-1 efflux by human ABCG2 transporter | Q9UNQ0 | actives 0.1% (n = 190,000) | inhibition, % at 6.6 µM | IgMXP3 cells, flow cytometry | AID 1325;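 active = inhibition above 80%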;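 note: 0% = DMSO and 100% = nicardipine control wells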
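Times: 10 min at 25 °C | Test system: Two drug-resistant human cell lines, ABCG2 and ABCB1 | Quantity: 3 million cells/mL final, two lines in 1:1 ratio | Signal: Flow cytometry, 530 nm JC-1 signal | Dosing: Compound at 6.6 µM | Controls: Nicardipine and DMSO wells | Reagent: JC-1 as fluorescent efflux pump substrate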
FLuc act counter = affects firefly luciferase, flagging false hits in luciferase stimulation screens. P08659. ATPlite luciferase biochemical, luminescence, 10 min; 0 = ATP-free wells, 1 = DMSO control. activation factor at 10 µM. 200,000 tested, under 10 active. AID 1027;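 active = luciferase activation factor, scaled between plate controls, of at least 2 with compound at 10 µM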
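System: cell-free luciferase reagent; medium: PBS as buffer for the ATP substrate; doses: test compounds dosed from 2 mM stocks in 100% DMSO; incubation: 10 min, room temperature; measured by: luminescence from luciferase reaction; read-out: luciferase activation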
ABCB1 inh = blocks JC-1 efflux by human ABCB1 transporter; CCRF-Adr cells, flow cytometry; actives 0.067% (n = 190,000); P08183; AID 1326; inhibition, % at 6.6 µM; in the data active = inhibition above about 40%;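 note: 0% = vehicle and 100% = reference inhibitor; higher value means more JC-1 retained so stronger ABCB1 efflux block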
Target sequence (P08183 whole entry, looked up): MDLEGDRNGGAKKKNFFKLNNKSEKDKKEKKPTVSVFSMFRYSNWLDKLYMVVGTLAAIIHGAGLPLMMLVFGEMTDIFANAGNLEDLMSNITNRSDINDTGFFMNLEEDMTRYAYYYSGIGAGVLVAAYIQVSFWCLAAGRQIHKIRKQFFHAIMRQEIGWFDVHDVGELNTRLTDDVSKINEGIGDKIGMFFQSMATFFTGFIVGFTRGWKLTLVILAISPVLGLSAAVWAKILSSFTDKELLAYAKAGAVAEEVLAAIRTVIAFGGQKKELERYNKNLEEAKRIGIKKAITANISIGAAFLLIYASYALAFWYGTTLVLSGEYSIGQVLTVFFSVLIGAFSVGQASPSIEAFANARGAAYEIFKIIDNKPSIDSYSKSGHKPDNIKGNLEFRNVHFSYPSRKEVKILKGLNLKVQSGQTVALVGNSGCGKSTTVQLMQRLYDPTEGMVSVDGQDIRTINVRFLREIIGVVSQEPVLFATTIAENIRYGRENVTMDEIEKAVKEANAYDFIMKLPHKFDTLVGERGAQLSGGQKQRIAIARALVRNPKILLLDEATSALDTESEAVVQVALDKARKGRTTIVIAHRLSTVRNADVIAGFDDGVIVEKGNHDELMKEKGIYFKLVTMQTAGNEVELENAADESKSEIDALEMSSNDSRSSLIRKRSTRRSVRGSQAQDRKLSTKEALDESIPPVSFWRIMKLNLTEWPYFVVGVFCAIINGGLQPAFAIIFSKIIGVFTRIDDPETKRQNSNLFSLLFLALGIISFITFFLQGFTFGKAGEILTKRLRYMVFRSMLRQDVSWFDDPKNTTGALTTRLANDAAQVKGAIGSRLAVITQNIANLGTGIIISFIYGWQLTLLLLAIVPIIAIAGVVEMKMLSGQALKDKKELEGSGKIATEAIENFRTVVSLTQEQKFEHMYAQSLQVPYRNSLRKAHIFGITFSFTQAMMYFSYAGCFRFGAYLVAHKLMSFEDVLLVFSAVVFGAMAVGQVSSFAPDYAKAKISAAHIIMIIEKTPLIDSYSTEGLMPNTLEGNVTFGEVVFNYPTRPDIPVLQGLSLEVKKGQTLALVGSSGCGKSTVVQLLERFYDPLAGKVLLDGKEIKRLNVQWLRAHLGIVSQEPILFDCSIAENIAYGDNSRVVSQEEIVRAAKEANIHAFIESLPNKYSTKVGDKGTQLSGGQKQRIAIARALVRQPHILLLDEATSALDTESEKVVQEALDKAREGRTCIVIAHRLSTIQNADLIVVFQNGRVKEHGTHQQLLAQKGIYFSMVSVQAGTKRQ
Diaph act CS = diaphorase activation or chemical reduction counter-screen. AID 1229. activation factor at 20 µM. actives 0.005% (n = 190,000). Diaphorase/resazurin coupled assay, resorufin fluorescence, 16 min; stronger effect = higher value; 1 = vehicle wells, 0 = NADH-free wells;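 active = diaphorase activity raised at least twofold by the compound at 20 µM; inactive = activation factor below 2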
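Material: Clostridium kluyveri diaphorase, purified enzyme; Quantity: enzyme 0.07 U/mL final; Medium: HEPES pH 7.4 buffer with MgCl2 and Tween 20; Dosing: single compound dose of 20 µM, 1% DMSO final; Schedule: 16 min reaction at room temperature; Measured by: red resorufin fluorescence at 544/590 nm excitation/emission.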
Starred values were filed as active, the others as inactive; . = not tested or not shown.

SMILES | FLuc inh counter | ABCB6 inh MLPCN | ABCG2 block | FLuc act counter | ABCB1 inh | Diaph act CS
Cc1ccccc1-n1nc2c(c1NC(=O)COc1ccc(Cl)cc1)CS(=O)C2 (centres undefined) | 1.2 | 98.0 | 3.3 | 1 | 1.1 | 1.1
CN1C(=O)C(C(=O)Nc2ccccc2F)c2ccccc21 (centres undefined) | 23.1 | 107.0 | -1.8 | 0.8 | . | 0.8
CC(=O)Nc1cccc(NC(=O)Cc2cccs2)c1 | . | 105.0 | . | . | . | .
Cc1ccc(NC(=O)Nc2ccccc2C(N)=O)cc1 | . | 95.0 | . | . | . | .
CCOc1ccc(NC(=S)NC(=O)c2c(Br)cnn2C)c([N+](=O)[O-])c1 | 64.1* | 91.0 | 8.2 | 0.4 | 1.3 | 0.9
COCCNC(=S)N/N=C(\C)c1ccc(OC)cc1 | -3.0 | 98.0 | 9.8 | 1 | -0.7 | 0.9
O=C(N/N=C/c1cccc(OC(=O)c2ccco2)c1)c1ccc(F)cc1 | 63.2* | 94.0 | -0.1 | 0.4 | 0.1 | 0.8
O=C1C(=C2SCCCS2)CC/C1=C\c1ccc(F)cc1 | 93.1* | 117.0 | 4.0 | 0.1 | 0.2 | 0.9
O=C(Nc1nnc([C@H]2C[C@H](O)[C@@H](CO)O2)s1)Nc1cccc(Cl)c1Cl | . | 125.0 | . | . | . | .
O=C(/C=C/Nc1ccccc1Br)c1ccccn1 | 97.4* | 94.0 | 5.4 | 0 | 0.5 | 1.1
c1ccc2nc(-c3ccc(N4CCOCC4)cc3)ccc2c1 | 88.3* | 93.0 | -0.4 | 0.1 | -0.3 | 0.9
Cc1ccc(Sc2ccc(/C=C3/C(=O)NN(c4ccccc4)C3=O)o2)cc1 | . | 104.0 | . | . | . | .
Cc1ccc(OCC(=O)N2CCCc3ccccc32)cc1 | 4.0 | 104.0 | 2.5 | 1 | 0.9 | 1
Fc1ccc(OCc2nc3ccccc3s2)cc1 | 64.0* | 109.0 | 0.0 | 0.4 | 2.3 | 1
COC(=O)Cc1ccc(NC(=O)c2ccc(C(C)(C)C)cc2)cc1 | 60.3* | 97.0 | 1.9 | 0.4 | 0.4 | 0.8
CCc1ccc(OC(=O)c2ccn(CC)n2)cc1 | 75.1* | 103.0 | 2.7 | 0.2 | 0.7 | 0.8
CC(C)(C)c1ccc2c(c1)C(=O)c1ccccc1C2=O | 71.9* | 95.0 | 9.2 | 0.3 | 1.0 | 0.8
COc1ccc(O)c(/C=N/N=C2/C(=O)Nc3ccccc32)c1 | 81.1* | 94.0 | 6.2 | 0.2 | 0.4 | 0.9
Oc1ccc(-c2cnc(-c3ccc(O)cc3)nc2)cc1 | . | 96.0 | . | . | . | .
CC1(C(=O)NCc2ccccc2)CCC(=O)N1CCc1c[nH]c2ccccc12 (centres undefined) | . | 90.0 | . | . | . | .
COc1ccccc1CN1CC(C(=O)N2CCOCC2)CCC1=O (centres undefined) | . | 97.0 | . | . | . | .
O=C(N/N=C/C(Cl)=C/c1ccccc1)c1ccncc1 | 22.3 | 99.0 | 2.2 | 0.8 | 0.0 | 1
COc1ccc(NC(=O)Nc2ccccc2C(N)=O)cc1 | 83.9* | 102.0 | 7.5 | 0.2 | 0.4 | 0.9
FC(F)(F)c1cc(Cl)c2nc(-c3ccccc3)cn2c1 | 41.3 | 100.0 | 7.5 | 0.6 | 0.1 | 0.9
COc1ccc(S(=O)(=O)N(C)c2ccc(C(=O)N3CCCCC3)cc2)cc1 | . | 95.0 | . | . | . | .
SMILES | FLuc inh counter | ABCB6 inh MLPCN | ABCG2 block | FLuc act counter | ABCB1 inh | Diaph act CS
O=C(NNC(=O)c1ccccc1O)c1ccc(Cl)c(S(=O)(=O)N2CCCCC2)c1 | . | 101.0 | . | . | . | .
O=C(/C=C/Nc1ccc(F)c(Cl)c1)c1ccccc1 | . | 106.0 | . | . | . | .
Cc1cccc(OCC(=O)Nc2ccc3c(c2)OCO3)c1C | 7.4 | 89.0 | 39.6 | 0.9 | 1.1 | 0.9
O=C(N/N=C/c1ccc[nH]1)c1ccc(Cl)cc1 | 57.2* | 107.0 | 0.7 | 0.4 | 0.2 | 0.9
CCSc1ccc(-c2ccc(C)cc2)nn1 | 87.7* | 97.0 | 12.9 | 0.1 | -0.4 | 1
COc1ccc(/C=C(\C#N)C(=O)Nc2ccccn2)cc1 | . | 98.0 | . | . | . | .
Cc1ccc2oc(-c3cccc(N)c3)nc2c1 | 87.5* | 101.0 | 5.0 | 0.1 | 0.9 | 0.9
CC(=O)c1sc(N/N=C\c2ccccc2O)nc1C | 68.2* | 98.0 | 0.2 | 0.3 | 0.0 | .
Cc1cccc([C@@H](NC(=O)OC(C)(C)C)C(=O)OC(C)(C)C)c1 | . | 68.0* | . | . | . | .
Cc1ccc(-c2csc(NC(=O)/C=C/c3ccco3)c2C(=O)O)cc1 | 64.2* | 104.0 | -3.2 | 0.4 | -1.4 | 1
CCc1cc2c(=O)c(-c3nc(C)cs3)coc2cc1O | . | 102.0 | . | . | . | .
N#CC(C#N)=Cc1c[nH]c(=O)c(C#N)c1Nc1ccccc1 | . | 105.0 | . | . | . | .
N/C(=N\OC(=O)c1cccc(Cl)c1)c1cccnc1 | 68.3* | 96.0 | 4.2 | 0.3 | 0.3 | 1
Cc1ccc(C2=C(O)c3ccccc3C(=O)C2=O)cc1 | . | 99.0 | . | . | . | .
O=C(Cc1cccs1)Nc1cccc(-c2nc3cc4ccccc4cc3[nH]2)c1 | 75.4* | 92.0 | -3.9 | 0.2 | -0.3 | 0.8
CC(C)C[C@H]1CN([C@@H](Cc2ccc(O)cc2)CN2CCC[C@H]2CN2C(=O)C(=O)NC[C@@H]2Cc2ccc(O)cc2)C(=O)C(=O)N1CCc1ccccc1 | . | 92.0 | . | . | . | .
COCCNC(=S)N/N=C(\C)c1cc2ccccc2o1 | -1.3 | 70.0* | 43.8 | 1 | 15.9 | 0.9
Cc1cc(/C=N/NC(=O)c2cccc(N(C)C)c2)c(C)n1-c1cc(C(=O)O)cc(C(=O)O)c1 | 2.7 | 105.0 | -3.3 | 1 | -0.1 | 0.7
Cc1cc(C(=O)CSc2nnc(N)s2)c(C)n1Cc1cccs1 | 91.1* | 91.0 | 10.8 | 0.1 | 0.6 | 0.9
CCNC(=O)C/C(C)=N/NC(=O)C1CCCCC1 | -5.0 | 49.0* | -0.7 | 1.1 | -0.1 | 0.9
O=C(Nc1nc2ccc(F)cc2s1)c1ccccn1 | 90.2* | . | 2.8 | 0.1 | 0.6 | 0.9
Cc1cc2ncc(-c3ccc(Cl)cc3)c(N)n2n1 | 57.7* | 88.0 | -1.3 | 0.4 | -0.2 | 1
O=C(OCC(=O)c1ccc[nH]1)c1ccc2ccccc2n1 | 13.1 | 101.0 | 24.6 | 0.9 | 0.4 | 0.9
Fc1ccc(NC(=S)NCc2ccccc2Cl)cc1 | -6.8 | 62.0* | 1.8 | 1.1 | -0.1 | 0.8
COc1cc(F)ccc1-c1cc(C(=O)NCc2cc(C(F)(F)F)cc(C(F)(F)F)c2)[nH]n1 | . | 91.0 | . | . | . | .
Oc1ccc(/C=N/NC(=S)N/N=C/c2ccc(O)cc2)cc1 | 95.8* | 98.0 | -1.0 | 0 | -0.4 | 0.9
N#Cc1c(/N=C/c2cccs2)sc2c1CCCCC2 | 86.5* | 95.0 | 47.1 | 0.1 | 0.3 | 0.7
Cn1ncc([N+](=O)[O-])c1C(=O)N1CCCCCC1 | . | 104.0 | . | . | . | .
O=C(Nc1ccc(SC(F)(F)F)cc1)c1ccccn1 | 71.2* | 102.0 | 17.2 | 0.3 | 0.7 | 0.9
